“Also recorded” adds a separate entry of the source. No end group written: not given here. *: point of attachment. X1 = CN(C)c1ccc2c(-c3ccc(N4C(=O)CC(*)C4=O)cc3C(=O)[O-])c3ccc(N(C)C)cc3[o+]c2c1
Assays:
[1] = cited from earlier work
[2] = system: 15N-labeled Ca^2+-loaded CaM; assay: 1H,15N-HSQC NMR titration of 15N-labeled CaM; assay type: binding; details: Ca^2+-CaM, 310 K
Solubility = assay type: physicochemical
[3] = target: CaM (I-CaM, IAEDANS-labeled CaM-K75C) (Homo sapiens, UniProt P0DP23, K76C); assay: I-CaM fluorescence titration of water-soluble peptides; assay type: binding; details: 0.1 mM CaCl2 versus 0.3 mM EDTA
[4] = system: D/A-CaM (donor/acceptor-labeled CaM); assay: FRET measurements using D/A-CaM; assay type: binding; details: compared with CaMKII-derived peptide; calcium-containing buffer, pH 7.4
CaM [5] = target: T1, CaM (Homo sapiens, UniProt P0DP23); assay: Isothermal titration calorimetry; assay type: binding; details: 10 mM MOPS, 2 mM CaCl2, 100 mM NaCl, pH 7.4, 30 °C
Collisional fluorescence = assay type: binding; details: pH 7.4
CaM [6] = target: T1, CaM; assay: CaM titration to TMR-CLS liposomes, TMR fluorescence; assay type: binding; details: pH 7.4; for association with CaM in 15% POPS liposomes: 15% POPS / 85% POPC liposomes, absence and presence of calcium
I-CaM = I-CaM (Homo sapiens, UniProt P0DP23, K76C); assay: I-CaM titration to CLS liposomes, Trp315 to IAEDANS energy transfer; assay type: binding
Method in brief: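 Unlabelled CLS (30 nM) in liposomes was titrated with IAEDANS-labelled cysteine-mutant CaM. Its concentration came from IAEDANS absorbance. Buffer was 10 mM MOPS, 100 mM NaCl, pH 7.4, with 0.3 mM EDTA or 1 mM CaCl2, at 20 °C. Excitation was 295 nm, and Trp quenching was read at 333 nm. Spectra were averaged over 3 scans and corrected with empty liposomes. Kd came from a hyperbolic fit.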

[7] = Far-UV CD spectroscopy in liposomes; assay type: physicochemical; details: 1 mM MOPS, pH 7.4, 20 °C
Method in brief: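 CLS reconstituted into large unilamellar vesicles (extruded, 400-nm filter) at about 10 μM in 1 mM MOPS, pH 7.4. Far-UV spectra (190–260 nm) were taken in a 0.1-cm cuvette at 20 °C with 0.2 nm steps and 10 scans each, corrected against empty liposomes. CLS content was measured by Trp emission after dissolving in 2% SDS, against a standard curve.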

CaM [8] = target: T1, CaM; assay: Overall affinity of CaM for L-selectin cytoplasmic domain; assay type: binding; details: phosphatidylserine content mimics that in the inner leaflet of the cell plasma membrane

Compound: NCCCCCCNS(=O)(=O)c1cccc2c(Cl)cccc12 [W-7]
- membrane binding and surface potential [1]: directly bind to membrane and alter the electrostatic surface potential

Compound: ARRLKKGKKSKRSMNDPY [ARR18]
- CaM lobes bound ([2]; 10 mM MOPS, 100 mM NaCl, 5 mM CaCl2, pH 6.3): binds to both the N- and C-lobes of Ca^2+-CaM
- nature of the binary complex ([2]; saturating concentrations of ARR18, pH 6.3): dynamic and exist as an ensemble of interconverting conformers
- solubility in water / aqueous solutions (Solubility): soluble in water up to millimolar concentration
- effect of calcium on association with CaM [3]: calcium does not influence the association of CaM with ARR18
- conformation of bound CaM [4]: much more extended conformation
- N (stoichiometry of binding) (CaM [5]; ARR18 316 μM in 10 μl increments into 27.6 μM CaM, one-site model): 0.92±0.05
- ΔH (enthalpy change per mole of ligand) (CaM [5]; ARR18 316 μM into 27.6 μM CaM, one-site model): -0.77 ± 0.07 kcal/mol
- ΔS (entropy change) (CaM [5]; derived from Ka and ΔH): 21.7 cal/mol·K

Compound: KLDKSFSMIKEGDYNPLFIPVAVMVTAFSGLAFIIWLARRLKKGKKSKRC(X1)MNDPY [TMR-CLS]
- effect of NaNO3 on TMR fluorescence (15% POPS versus POPC liposomes) (Collisional fluorescence; 150 mM NaI, increasing NaNO3, 10 mM MOPS, ex 542 nm, em 575 nm): quenched more significantly in 15% POPS liposomes compared to POPC liposomes
- association with CaM in 15% POPS liposomes (CaM [6]): does not bind
- change in TMR fluorescence emission on addition of CaM (CaM [6]; 15% POPS liposomes, up to 10 μM CaM, 10 mM MOPS, 100 mM NaCl, 1 mM EDTA or 0.1 mM CaCl2): little change in TMR fluorescence emission

Compound: KLDKSFSMIKEGDYNPLFIPVAVMVTAFSGLAFIIWLARRLKKGKKSKRSMNDPY [CLS]
- effect of calcium on interaction with CaM (I-CaM; CLS in POPC liposomes, CaCl2 versus EDTA): independent of calcium ion
- quenching of Trp315 fluorescence by I-CaM (I-CaM; unlabeled CLS in 15% POPS liposomes, pH 7.4): did not produce a significant quenching of Trp315 fluorescence
- secondary structure by CD ([7]; POPC and 15% POPS liposomes, minima at 208 and 222 nm): characteristic of the α-helical secondary structure
- α-helical content in 15% POPS versus POPC liposome ([7]; ellipticity at 222 nm): less α-helical secondary structure in the 15% POPS liposome than in the POPC liposome
- location of cytoplasmic domain relative to membrane surface (Collisional fluorescence; POPC liposomes with 0–15% POPS, 20 °C): located closer to the surface of membranes that have higher concentrations of negatively charged lipids
- solubility in water / aqueous solutions (Solubility): not soluble in aqueous solutions
- association with CaM in 15% POPS liposomes (CaM [6]): does not associate
- interaction with CaM (summary) (CaM [8]): undetectable; also recorded: fails to bind

Source: paper PMC3143253 (Journal of molecular biology, 2011)
